# Data published in paper PMC2614345 (Toxicology and applied pharmacology, 2008).
# Like-named read-outs stand apart in the source and are kept apart here.
# Legend:
# [1] = Biliary excretion of DAPM metabolites; type: in vivo, Sprague Dawley rats; conditions: for biliary excretion, male compared to female rats: AUC analysis, 25 and 50 mg/kg DAPM; for AUC for DAPM metabolite elimination in the bile, Females: female rats; for AUC for DAPM metabolite elimination in the bile, Females / AUC for DAPM metabolite elimination in the bile, Males: bile collected 6 h, mean ± SEM, n=4–6; for AUC for DAPM metabolite elimination in the bile, Males: male rats
# Outline: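 Sprague Dawley rats of both sexes (12–15 wk) under pentobarbital, with biliary, duodenal and peritoneal cannulas and duodenal taurocholate infusion; 1 h basal bile. Gavage of [14C]-test compound, 25 or 50 mg/kg in 35% ethanol, 2 mL/kg. Bile taken for 6 h in 15-min fractions, deproteinized, then C18 HPLC with UV 254 nm and radioisotope detection. Per-rat nmol-versus-time AUC; group mean ± SEM, n=4–6; two-way ANOVA.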
# [2] = 25 mg/kg DAPM, ref Dugas et al., 2001, cited from earlier work
# [3] = test system: rats; conditions: ref Dugas et al., 2001, cited from earlier work
compound,measurement,setting,value
"Nc1ccc(Cc2ccc(N)cc2)cc1 [DAPM, 4,4’-Methylenedianiline]","biliary excretion, male compared to female rats",[1],biliary excretion in males was likewise greater than that in female rats
same,"AUC for DAPM metabolite elimination in the bile, Females",[1]; DAPM 25 mg/kg by gavage,29 ± 14 nmol·h
same,"AUC for DAPM metabolite elimination in the bile, Females",[1]; DAPM 50 mg/kg by gavage,67 ± 31 nmol·h
same,"AUC for DAPM metabolite elimination in the bile, Males",[1]; DAPM 25 mg/kg by gavage,155 ± 22 nmol·h
same,"AUC for DAPM metabolite elimination in the bile, Males",[1]; DAPM 50 mg/kg by gavage,176 ± 74 nmol·h
same,maximum rate of biliary excretion of metabolite,"[2]; female rats, maximum at 45 min",~ 9 µg/min*kg
same,maximum rate of biliary excretion of metabolite,"[2]; male rats, maximum at 15 min",~ 18 µg/min*kg
same,threshold dose for observing injury,[3]; female rats,25 mg/kg
same,threshold dose for observing injury,[3]; male rats,50 mg/kg
"CC(=O)Nc1ccc(Cc2ccc(N)cc2)cc1 [Metabolite M5, N-acetyl-DAPM]","biliary excretion, male compared to female rats",[1],greater in male compared to female rats
same,"AUC for DAPM metabolite elimination in the bile, Females",[1]; DAPM 25 mg/kg by gavage,39 ± 13 nmol·h
same,"AUC for DAPM metabolite elimination in the bile, Females",[1]; DAPM 50 mg/kg by gavage,132 ± 70 nmol·h
same,"AUC for DAPM metabolite elimination in the bile, Males",[1]; DAPM 25 mg/kg by gavage,175 ± 11 nmol·h
same,"AUC for DAPM metabolite elimination in the bile, Males",[1]; DAPM 50 mg/kg by gavage,259 ± 86 nmol·h
